Results from ChEMBL document CHEMBL1131000, “Synthesis and quantitative structure-activity relationships of N-(1-benzylpiperidin-4-yl)phenylacetamides and related analogues as potent and selective sigma1 receptor ligands” (J Med Chem, 1998).

Target: Sigma 2 receptor
Experiment: Binding affinity towards sigma 2 receptor site in rat liver membranes using [3H]DTG as radioligand in presence of (+)-pentazocine.
Format: cell membranes, Membrane
Outline: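 Male Sprague-Dawley rat liver crude P2 membranes, 35 μg protein, with 3 nM [3H]DTG plus 100 nM (+)-pentazocine to mask σ1 sites. Incubated in 50 mM Tris-HCl pH 8.0 for 120 min at 25 °C. Nonspecific binding defined with 5 μM DTG. Filtration, then scintillation counting. IC50 by nonlinear regression.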

Row | Compound | Ki [µM]
1 | O=C(Cc1ccc(Cl)cc1Cl)NC1CCN(Cc2ccccc2)CC1 | 0.0245
2 | O=C(Cc1ccccc1[N+](=O)[O-])NC1CCN(Cc2ccccc2)CC1 | 0.493
3 | O=C(Cc1cccc(F)c1)NC1CCN(Cc2ccccc2)CC1 | 0.153
4 | O=C(Cc1ccccc1C(F)(F)F)NC1CCN(Cc2ccccc2)CC1 | 0.0619
5 | O=C(Cc1ccc([N+](=O)[O-])cc1)NC1CCN(Cc2ccccc2)CC1 | 0.105
6 | COc1ccc(OC)c(CC(=O)NC2CCN(Cc3ccccc3)CC2)c1 | > 1
7 | COc1ccc(CC(=O)NC2CCN(Cc3ccccc3)CC2)cc1 | 0.483
8 | O=C(Cc1ccc(F)c(F)c1)NC1CCN(Cc2ccccc2)CC1 | 0.0535
9 | O=C(Cc1ccc(O)c(O)c1)NC1CCN(Cc2ccccc2)CC1 | > 1
10 | O=C(Cc1ccc(F)cc1)NC1CCN(Cc2ccccc2)CC1 | 0.0692
11 | COc1cccc(C(O)CNC2CCN(Cc3ccccc3)CC2)c1OC (centres undefined) | 0.535
12 | O=C(Cc1ccccc1O)NC1CCN(Cc2ccccc2)CC1 | 0.343
13 | O=C(Cc1cccc([N+](=O)[O-])c1)NC1CCN(Cc2ccccc2)CC1 | 0.0792
14 | O=C(Cc1cc(F)cc(F)c1)NC1CCN(Cc2ccccc2)CC1 | 0.0373
15 | COc1cc(CC(=O)NC2CCN(Cc3ccccc3)CC2)cc(OC)c1 | > 1
16 | COc1ccccc1CC(=O)NC1CCN(Cc2ccccc2)CC1 | > 1
17 | COc1cccc(CC(=O)NC2CCN(Cc3ccccc3)CC2)c1 | 0.326
18 | O=C(Cc1ccc(Cl)cc1)NC1CCN(Cc2ccccc2)CC1 | 0.0807
19 | O=C(Cc1cccc(O)c1)NC1CCN(Cc2ccccc2)CC1 | > 1
20 | O=C(Cc1ccccc1Br)NC1CCN(Cc2ccccc2)CC1 | 0.0866
21 | O=C(Cc1ccc([N+](=O)[O-])cc1[N+](=O)[O-])NC1CCN(Cc2ccccc2)CC1 | 0.243
22 | O=C(Cc1ccc(O)c(Cl)c1)NC1CCN(Cc2ccccc2)CC1 | 0.757

Row | Compound | Ki [µM]
23 | CSc1ccc(CC(=O)NC2CCN(Cc3ccccc3)CC2)cc1 | 0.0833
24 | O=C(Cc1ccc(O)cc1)NC1CCN(Cc2ccccc2)CC1 | > 1
25 | COc1ccc(CC(=O)NC2CCN(Cc3ccccc3)CC2)cc1OC | > 1
26 | O=C(Cc1ccc(F)cc1F)NC1CCN(Cc2ccccc2)CC1 | 0.13
27 | O=C(Cc1ccccc1Cl)NC1CCN(Cc2ccccc2)CC1 | 0.174
28 | CSc1ccc(NC(=O)NC2CCN(Cc3ccccc3)CC2)cc1 | 0.0805
29 | O=C(Cc1ccccc1F)NC1CCN(Cc2ccccc2)CC1 | 0.667
30 | O=C(Cc1cccc(Cl)c1)NC1CCN(Cc2ccccc2)CC1 | 0.0369
31 | O=C(Cc1ccccc1)NC1CCN(Cc2ccccc2)CC1 | 0.24
32 | COc1ccc(NC(=O)NC2CCN(Cc3ccccc3)CC2)c(OC)c1 | 0.227
33 | O=C(Cc1ccc(Br)cc1)NC1CCN(Cc2ccccc2)CC1 | 0.0239
34 | O=C(Cc1ccc(Cl)c(Cl)c1)NC1CCN(Cc2ccccc2)CC1 | 0.0146
35 | O=C(Cc1cc(F)ccc1F)NC1CCN(Cc2ccccc2)CC1 | 0.129
36 | O=C(Cc1c(Cl)cccc1Cl)NC1CCN(Cc2ccccc2)CC1 | 0.0708
37 | O=C(Cc1cccc(Br)c1)NC1CCN(Cc2ccccc2)CC1 | 0.0152
38 | O=C(Cc1ccc(C(F)(F)F)cc1)NC1CCN(Cc2ccccc2)CC1 | 0.0534
39 | O=C(Cc1cccc(C(F)(F)F)c1)NC1CCN(Cc2ccccc2)CC1 | 0.0378
40 | O=C(Cc1c(F)cccc1F)NC1CCN(Cc2ccccc2)CC1 | 0.207
41 | COc1cc(CC(=O)NC2CCN(Cc3ccccc3)CC2)cc(OC)c1OC | > 1
42 | Nc1ccc(CC(=O)NC2CCN(Cc3ccccc3)CC2)cc1 | > 1
43 | O=C(Cc1ccc2c(c1)OCO2)NC1CCN(Cc2ccccc2)CC1 | 0.29
44 | OC(CCCN1CCC(O)(c2ccc(Cl)cc2)CC1)c1ccc(F)cc1 (centres undefined) [HYDROXYHALOPERIDOL] | 0.0286
